Test system: MS2 coat protein
Assay: apparent Kd, MS2 coat protein; higher = weaker binding; RNA-MaP array; FMN 200 µM where present
Procedure, shortened: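 Designs were transcribed by stalled E. coli RNA polymerase on Illumina sequencing-chip clusters. They were titrated with SNAP-549-labelled MS2 coat protein from 0.7 or 1.5 nM, doubling to 3 µM, in 100 mM Tris-HCl pH 7.5, 80 mM KCl, 4 mM MgCl2, BSA, DTT, yeast tRNA and Tween-20, without and then with constant ligand. The apparent Kd is the median of filtered per-cluster fits after normalisation of green signal to red-channel RNA signal and control-cluster median Fmax.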

[1] = designed as: OFF switch for flavin mononucleotide, no ligand
[2] = ligand present: flavin mononucleotide, designed as: OFF switch for flavin mononucleotide
[3] = designed as: ON switch for flavin mononucleotide, no ligand
[4] = ligand present: flavin mononucleotide, designed as: ON switch for flavin mononucleotide

Sequence	apparent Kd [1] [nM]	apparent Kd [2] [nM]	apparent Kd [3] [nM]	apparent Kd [4] [nM]
AAGAAGGACGCAGGAUAUCCAGGACCUCCCGCAGGAGAAGGGCGAGACACGUGGAUCACCCAGACAUGAGGAUCACCCAUGUAG	15.6	14.2		
CUGUUACAUGAGGAUCACCCAUGUAAGGAUAUCUGCCACUAGAGGGUCACUUUGGGAUGGAGAAGGUACACGGG	34.6	68.6		
GGGUAGUGAGGAUAUCGUUGUUAGGAGGAGUAGGUAGGAGGCGAGAAGGCACAUGAGGAUCACCCAUGUAUGGA	36.2	33.3		
UGUCGGAGCAGAGGAUAUUACAUGAGGAUCACCCAUGUUUGAACCAAUAGCUGGAAACAGCAAUGUAAGAAGGCUGCUCCGACA	91.2	242		
CCGAUGGUAUACUAGGAUAUGGGCGCCCUUACAUGAGGAUCACCCAUGUUAUCACAAAUCCGCGGCCAGAAGGAGUUCAUGGGAG			176	134
UGGGCGAGCCCAGUACUCACACAUGAGGAUCACCCAUGUGACGAGGAUAUAGACAGCGAUGCGUACUAGAAGGCGUCACGGUAA	11	46.2		
CCGACCUUGGCAGGAUAUAGACUCGAAGUUGAUCCCGCCGAUGGAGACAUGAGGAUCACCCAUGUCUAGAAGGGCCAGUCGAAA	14.3	46.1		
GAUGAGGUAGGAUAUACGAGAAGAUAGGGUAGAUAGAUAACACAUGAGGAUCACCCAUGUAGAAGGACCAGUAG	34.5	79.8		
UAGACCGAUGUUAGGAUAUCUGGUCGAGAAAGAAAAGAGAAGGAACAUGAGGAUCACCCAUGUACCCGGGUAAC	15	19.2		
CAACCGUUGCAGAAGGUUAAAUAAUUUCUCAUCUUGUUUACAUGAGGAUCACCCAUGUAUUUGUUGAAGGAUAUGCAAGGGUUG	6.96	6.6		
GAUUAACAUGAGGAUCACCCAUGUGAGGAUAUUGACUUGCUCACUUUCCCAUUCGAGUCGAGAAGGCGCAUCUU	28.7	29		
GAUUGUUUUUAGAAGGUGCCGACGAGAGUCGCAACAUGAGGAUCACCCAUGUGUCGGUGACGACGCAAGGAUAUGGAGGUGGUU			174	79.8
AAUUAAUUAAUUAAUUCCUGCAUACAUGAGGAUCACCCAUGUAAGGAUAUCGUCAGGAAUACUGACGAGAAGGUACAUAGCAGG	15.7	21.6		
CCUAAGGAGGCAGGAUAUAGUGUGGUGGCCGGGCUCCCACGGCGAGCGGCACUAGAAGGGUCACUACAUGAGGAUCACCCAUGU			73.3	30
AGUGUGGGAGGAUAUACAUGAGGAUCACCCAUGUGAGUUGGCUCACAUGCUACGCUUCGUAGAAGGCCCAAAGA	88.8	290		
CCGAAUGUCACAGGAUAUGGUCCGGGCUCGCGACCAGAAGGGUGAUCUCACAUGAGGAUCACCCAUGUGUAGGCGUUAGGCUAC			36.3	260
UUCCUCGUUGUGAGGAUAUCGUCCGUGUUUUGUUACGAGAAGGCACAUGAGGAUCACCCAUGUUACUUGAUGUU	18.7	110		
AGCAUGCAGUAGGAUAUCGAUCCACAAUAUGAACGAGAAGGACUGACAUGAGGAUCACCCAUGUGCGUCCUAGG	16.7	16.6		
GUUGGUGUAGAAGGAUAUUGGUGAGGCGUCUUGUACAUGAGGAUCACCCAUGUCAUUCUGCACGCCGAGAAGGUCUGCAAUUGG			67.9	57
GCAAAGCCUGACAUGAGGAUCACCCAUGUUAGAUUGUUAUGUCAGGAUAUUGUCUAGCAACUAGACAAGAAGGGAUGCUCUGCG			744	215
CUAUAUAAUACCUCAUGUACAUGAGGAUCACCCAUGUUAACUUAGGAUAUAUUUAUAUUAAUAGAGUAGAAGGAAGUACUAUUU	22.1	17.4		
CAUUCUUUUCCGGAGGAUAUGCUACCCUUUACAUGAGGAUCACCCAUGUUACCCUCUUCUUGUCAGUAGAAGGCCGUUUCUUAAC			27.4	25.1
GCAGCGUAUGUAGGAUAUCGGUCAGUUUCUGAUCGAGAAGGACAUGAGGAUCACCCAUGUAAAUUUCCGACUUUGUCGGGCUGC	7.04	8.73		
GGGCCCGGAGGAUAUACAUGAGGAUCACCCAUGUAGGGCCCGGGUAUUUUUGGGCCCUGUAGAAGGUUGGGCCC	11.5	12.2		
AUGGUUGUCGUAGGAUAUGUAGGAUAUUCCUACAUGAGGAUCACCCAUGUUCGCAUGGAAGAAGGACGGAAGGACGAUGACCAU			194	132
UUUAGUUGCGGGCAGGAUAUGUAUUAAAAUACAUGAGGAUCACCCAUGUGUGGGUAUAACACCCAACAGAAGGGCCAAUCGCGAC			132	18.3
UUUAAUUUAAUUAAGAUCACAUGAGGAUCACCCAUGUAAUUAUAGGAUAUCAGCUCGAAUAGAGCUGAGAAGGAUAAUUACAUA	89.5	57.7		
UAAGUACGAGGAUAUACAUAGAUACAGAUACAUGUAGACGUACAUGAGGAUCACCCAUGUAGAAGGCGUAUAUA	67.9	239		

Sequence	apparent Kd [1] [nM]	apparent Kd [2] [nM]	apparent Kd [3] [nM]	apparent Kd [4] [nM]
UAUUUUAACUAAGGAUAUCUGUAUUAUGUAGAAACAUGAGGAUCACCCAUGUUCUUGAUAUUAUAGGAGAAGGUAGAUGAAUAA			6.6	5.72
AAAUCAGCAGGAUAUGCGAUGUUGUGCUAGAUAGCGGGACCACAUGAGGAUCACCCAUGUAGAAGGGCUAGAUA	51.4	18.9		
UCGUUUAUACAAGGAUAUCAAUUAUAGCUAAAUUCAACAUGAGGAUCACCCAUGUAACUAUGGAGUGAGAAGGUGUAAUGACUU			514	302
UUUAUACAUGAGGAUCACCCAUGUGAGGAUAUGCUUUAUUAUUAUUAUUAUUAUUAUUGCAGAAGGCACGUUAU	39.3	54.8		
GCAUGACAUGUAGGAUAUCGAGCGCCGAGCGCUCGAGAAGGACAUGAGGAUCACCCAUGUAUUCCGAAUGAAUCAAGUCAUGCA	14.3	16.2		
GGAUCGUAUGUCAGGAUAUACCACUGGAUACAGUGGUAGAAGGGACAUGAGGAUCACCCAUGUCUUAUCGAUCC	13.2	18.3		
GUUAAGGUAGGAUAUACGAUAAUAUAGGGUAGAAUUAUAACACAUGAGGAUCACCCAUGUAGAAGGACCAAUUG	31.2	39.5		
UCCUUGUCCUGAGGAUAUCCGUGGUGACCGAAAGGAGAAGGCAGGACAUGAGGAUCACCCAUGUACCCAGAAAACGUGCAGAGA	35.9	232		
AAGUGGUUUAUAUAUUUAGAUAUCAGAAGGCGUGACAUGAGGAUCACCCAUGUGGACUAACAUGACGAGGAUAUGACUAAUUGU	30.4	39.8		
CCUGUCGCAUGAGGAUAUGGUCAGCUUUGCUGACCAGAAGGCAUGUCGAUAGACAUGAGGAUCACCCAUGUAGUAAAGACAGGA			831	57.3
GGGUACAUCGGAGGAUAUCAUAUAAAUACAUGAGGAUCACCCAUGUCGAUGGAGACAUCGGAGAUUGAGAAGGCCGAUGUACCG			8.43	5.54
AUGAGGUCAGGAUAUGCAUGGCGGGACUUGCGUCGUGGCGUGCAGAAGGGACAUGAGGAUCACCCAUGUGGAGA	104	325		
UGGUACAUGGGAGGAUAUGGGUUGAUAACAUGAGGAUCACCCAUGUUAAAUAUGCCUAAUGGCAACUAGAAGGCCCAUGUACCU			377	40.8
AUAGUGCGCGAGAAGGACGUACCACAUGUGGAUCACCUAUAUAAGGAACGUAGGAUAUUGCACAUGAGGAUCACCCAUGUGGAU			41.4	34.1
UAAAACCUAGGAUAUACAUGAGGAUCACCCAUGUUCGAAGGAGCCCAAGUGACUUCUAGUAGAAGGAGGGCGAA	18.8	23		
GUUAAUUAGUGAGGAUAUACAUAAUUUAAUACUGUAGAAGGCACAAUCCUCAAGACAUGAGGAUCACCCAUGUGAUAAUAAGCU	34.9	174		
UGUCGGAGCAGAGGAUAUAACAUGAGGAUCACCCAUGUAUGAACCAAUAGCUGGAAACAGCAAUGUAAGAAGGCUGCUCCGACA	5.8	6.69		
GGUACCAUCACAGGAUAUGCAAUCCUUUGGGUUGCAGAAGGGUGUAACAUGAGGAUCACCCAUGUGGUGCCAGGGCGUGAGCCC			423	44.5
CGCACUAUACAUGAGGAUCACCCAUGUUAAUAUGAGGUAGUCAGAAGGCAUUGUAUGAGAUAUUAUGAGGAUAUGAUUAGUGCG			226	41.4
AUUUAUGUCAUAGGAUAUAUAAAUAAAUUUAUAACAUGAGGAUCACCCAUGUACUUUGGUAUGAGGUAGAAGGAUGAUAAGAAU			49.6	31.9
CAUGUCCUCACAGGAUAUGCUGGACUUUGUCCAGCAGAAGGGUGAACAUGAGGAUCACCCAUGUAAAGGACAUGUAUAUUUAAU			1080	84.3
GGGUACAUGGGAGGAUAUCCUCAAGAGACAUGAGGAUCACCCAUGUAUUAUAAGCCGAAAGGCAUGGAGAAGGCCCAUGUACCG			62	19.1
UGUGGGUCAGGAUAUUCUAUUUAUUACAUGAGGAUCACCCAUGUGAAUGGACAAGGGUGUGAAGAAGGGACUUGUG	876	495		
ACCUAGACUAGGCCCACGGCAUCACAGGAUAUGCCGAUCACAUGAGGAUCACCCAUGUCAACUCCGCAGAAGGGUGAUAUCGUG			179	14.1
UUGGACGUGGUAGGAUAUGUAGGAUAUUCCUACAUGAGGAUCACCCAUGUUGACAUGGAAGAAGGACAGAAGGACGAUGUCCAU			112	35
GACAGCUCGUGAGGAUAUACAACACUGCUUCGGCAGUGUAUUAAGAUCACAUGAGGAUCACCCAUGUAGAAGGCACGAGCUGAU	13.5	319		
CCGAAUUAGUAGGAUAUAGGAGUCGAUAGACACCUAGAAGGACUAACAUGAGGAUCACCCAUGUGUCCUAUCGG	14.6	31.5		
